From ChEMBL document CHEMBL1949515, “Regioselective synthesis and antimicrobial activities of some novel aryloxyacetic acid derivatives” (2012)
Values after ≈ are worked out from the molar mass of the structure shown. Active and inactive are the calls of the source. The rule behind the calls is not given here.

What was measured:
Format in all cases: functional
[1] = test system: Candida albicans; assay: Antifungal activity against Candida albicans NRRL Y-477 by two fold serial dilution method
Procedure, shortened: (§1)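 MIC determined by two-fold serial dilution in the appropriate nutrient broth, only for compounds that gave sizeable inhibition zones in the well diffusion screen. Final concentrations stepped down by halves from 66 (66, 33, 16.5 …).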

[2] = test system: Klebsiella pneumoniae; assay: Antibacterial activity against Klebsiella pneumoniae ATCC 13883 after 24 hrs by two fold serial dilution method; settings: ATCC 13883, 24 h; procedure, shortened: as §1
[3] = test system: Saccharomyces cerevisiae; assay: Antifungal activity against Saccharomyces cerevisiae by two fold serial dilution method; procedure, shortened: as §1
[4] = test system: Staphylococcus aureus; assay: Antibacterial activity against Staphylococcus aureus ATCC 29213 after 24 hrs by agar well diffusion method
Procedure, shortened: (§2)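 Agar well diffusion on nutrient agar seeded with bacterial suspension at 1 × 10⁸ CFU/mL. Wells received compound solution from a stock of 100 mg per mL DMSO. Plates incubated 24 h at 37 °C. Read-out is inhibition zone diameter (mm), done in triplicate and averaged.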

[5] = test system: Escherichia coli; assay: Antibacterial activity against Escherichia coli ATCC 25922 after 24 hrs by two fold serial dilution method; settings: ATCC 25922, 24 h; procedure, shortened: as §1
[6] = test system: Priestia megaterium; assay: Antibacterial activity against Bacillus megaterium after 24 hrs by agar well diffusion method; procedure, shortened: as §2
[7] = test system: Klebsiella pneumoniae; assay: Antibacterial activity against Klebsiella pneumoniae ATCC 13883 after 24 hrs by agar well diffusion method; procedure, shortened: as §2
[8] = test system: Candida albicans; assay: Antifungal activity against Candida albicans NRRL Y-477 after 48 hrs by agar well diffusion method
Procedure, shortened: (§3)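 Fungal agar well diffusion on Sabouraud dextrose agar seeded at 1 × 10⁶ CFU/mL. Wells received compound solution from a 100 mg per mL DMSO stock. Incubation 48 h at 28 °C. Inhibition zone diameter (mm) measured in triplicate and averaged.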

[9] = test system: Pseudomonas aeruginosa; assay: Antibacterial activity against Pseudomonas aeruginosa ATCC 27953 after 24 hrs by two fold serial dilution method; settings: ATCC 27953, 24 h; procedure, shortened: as §1
[10] = test system: Bacillus subtilis; assay: Antibacterial activity against Bacillus subtilis ATCC 6633 after 24 hrs by two fold serial dilution method; settings: ATCC 6633, 24 h; procedure, shortened: as §1
[11] = test system: Staphylococcus aureus; assay: Antibacterial activity against Staphylococcus aureus ATCC 29213 after 24 hrs by two fold serial dilution method; settings: ATCC 29213, 24 h; procedure, shortened: as §1
[12] = test system: Escherichia coli; assay: Antibacterial activity against Escherichia coli ATCC 25922 after 24 hrs by agar well diffusion method; procedure, shortened: as §2
[13] = test system: Saccharomyces cerevisiae; assay: Antifungal activity against Saccharomyces cerevisiae after 48 hrs by agar well diffusion method; procedure, shortened: as §3
[14] = test system: Micrococcus luteus; assay: Antibacterial activity against Sarcina lutea after 24 hrs by agar well diffusion method; procedure, shortened: as §2
[15] = test system: Mycolicibacterium phlei; assay: Antibacterial activity against Mycobacterium phlei after 24 hrs by agar well diffusion method; procedure, shortened: as §2
[16] = test system: Pseudomonas aeruginosa; assay: Antibacterial activity against Pseudomonas aeruginosa ATCC 27953 after 24 hrs by agar well diffusion method; procedure, shortened: as §2
[17] = test system: Bacillus subtilis; assay: Antibacterial activity against Bacillus subtilis ATCC 6633 after 24 hrs by agar well diffusion method; procedure, shortened: as §2
[18] = test system: Priestia megaterium; assay: Antibacterial activity against Bacillus megaterium after 24 hrs by two fold serial dilution method; procedure, shortened: as §1
[19] = test system: Micrococcus luteus; assay: Antibacterial activity against Sarcina lutea after 24 hrs by two fold serial dilution method; procedure, shortened: as §1
[20] = test system: Mycolicibacterium phlei; assay: Antibacterial activity against Mycobacterium phlei after 24 hrs by two fold serial dilution method; procedure, shortened: as §1

Row | Structure (SMILES) | MIC [1] [µg/mL] | MIC [2] [µg/mL] | MIC [3] [µg/mL] | diameter of the inhibition zone (DIZ) [4] | MIC [5] [µg/mL] | diameter of the inhibition zone (DIZ) [6] | diameter of the inhibition zone (DIZ) [7] [mm] | diameter of the inhibition zone (DIZ) [8] | MIC [9] [µg/mL] | MIC [10] [µg/mL] | MIC [11] [µg/mL] | diameter of the inhibition zone (DIZ) [12] | diameter of the inhibition zone (DIZ) [13] [mm] | diameter of the inhibition zone (DIZ) [14] | diameter of the inhibition zone (DIZ) [15] | diameter of the inhibition zone (DIZ) [16] | diameter of the inhibition zone (DIZ) [17] | MIC [18] [µg/mL] | MIC [19] [µg/mL] | MIC [20] [µg/mL]
1 | CC(=N\NC(=O)COc1ccc2ccccc2c1)/C(=N\Nc1ccc(Cl)cc1)S(=O)(=O)c1ccccc1 | 8.25 (≈ 15.4 µM) | 16.5 (≈ 30.8 µM) | 8.25 (≈ 15.4 µM) | 23 mm | 8.25 (≈ 15.4 µM) | 23 mm | 24 | 24 mm | 16.5 (≈ 30.8 µM) | 33 (≈ 61.7 µM) | 16.5 (≈ 30.8 µM) | 28 mm | 30 | inactive | inactive | 26 mm | 20 mm | 16.5 (≈ 30.8 µM) |  | 
2 | O=C(COc1ccc2ccccc2c1)NNCC(=O)Nc1nccs1 | 66 (≈ 185 µM) | 33 (≈ 92.6 µM) | 16.5 (≈ 46.3 µM) | inactive |  | 22 mm | 23 | 20 mm |  | 66 (≈ 185 µM) |  | inactive | 22 | inactive | inactive | inactive | 18 mm | 8.25 (≈ 23.1 µM) |  | 
3 | CC(=N/NC(=O)COc1ccc(Cl)cc1Cl)/C(=N\Nc1ccc(Cl)cc1)S(=O)(=O)c1ccccc1 | 4.12 (≈ 7.45 µM) | 16.5 (≈ 29.8 µM) | 4.12 (≈ 7.45 µM) | 27 mm | 4.12 (≈ 7.45 µM) | 32 mm | 28 | 30 mm | 16.5 (≈ 29.8 µM) | 8.25 (≈ 14.9 µM) | 8.25 (≈ 14.9 µM) | 30 mm | 32 | 26 mm | 30 mm | 28 mm | 29 mm | 8.25 (≈ 14.9 µM) | 8.25 (≈ 14.9 µM) | 4.12 (≈ 7.45 µM)
4 | CC(=N/NC(=O)COc1ccc2ccccc2c1)/C(Cl)=N\Nc1ccc(Cl)cc1 | 33 (≈ 76.9 µM) | 16.5 (≈ 38.4 µM) | 16.5 (≈ 38.4 µM) | inactive | 16.5 (≈ 38.4 µM) | inactive | 24 | 20 mm |  |  |  | 21 mm | 26 | inactive | 16 mm | inactive | inactive |  |  | 
5 | CC(=N/NC(=O)COc1ccc(Cl)cc1Cl)/C(=N\Nc1ccc(Cl)cc1)Sc1ccccc1 |  | 16.5 (≈ 31.6 µM) | 4.12 (≈ 7.9 µM) | inactive |  | inactive | 24 | inactive |  |  |  | inactive | 28 | inactive | 13 mm | inactive | inactive |  |  | 
6 | CC(=N/NC(=O)COc1ccc2ccccc2c1)/C(Cl)=N\Nc1ccc(Br)cc1 | 33 (≈ 69.7 µM) | 33 (≈ 69.7 µM) | 16.5 (≈ 34.8 µM) | inactive |  | 21 mm | 21 | 21 mm |  | 66 (≈ 139 µM) |  | inactive | 24 | inactive | inactive | inactive | 18 mm | 16.5 (≈ 34.8 µM) |  | 
7 | CC(=N/NC(=O)COc1ccc(Cl)cc1Cl)/C(Cl)=N\Nc1ccc(Cl)cc1 | 66 (≈ 147 µM) | 33 (≈ 73.6 µM) | 16.5 (≈ 36.8 µM) | inactive |  | 20 mm | 21 | 18 mm |  | 66 (≈ 147 µM) |  | inactive | 24 | inactive | 15 mm | inactive | 18 mm | 16.5 (≈ 36.8 µM) |  | 
8 | CC(=N/NC(=O)COc1ccc(Cl)cc1Cl)/C(Cl)=N\Nc1ccc(Br)cc1 | 33 (≈ 67 µM) | 33 (≈ 67 µM) | 8.25 (≈ 16.7 µM) | inactive |  | 22 mm | 20 | 21 mm |  | 66 (≈ 134 µM) |  | inactive | 27 | inactive | inactive | inactive | 18 mm | 16.5 (≈ 33.5 µM) |  | 
9 | O=C(COc1ccc2ccccc2c1)NN/C=C(\NNC(=O)COc1ccc2ccccc2c1)c1cc2ccccc2oc1=O | 66 (≈ 110 µM) | 33 (≈ 54.9 µM) | 16.5 (≈ 27.5 µM) | inactive |  | 20 mm | 21 | 20 mm |  | 66 (≈ 110 µM) |  | inactive | 21 | inactive | inactive | inactive | 18 mm | 16.5 (≈ 27.5 µM) |  | 
10 | CC(=N/NC(=O)COc1ccc(Cl)cc1Cl)/C(=N\Nc1ccc(Br)cc1)Sc1ccccc1 | 66 (≈ 117 µM) | 66 (≈ 117 µM) | 33 (≈ 58.3 µM) | inactive |  | 20 mm | 18 | 20 mm |  | 66 (≈ 117 µM) |  | inactive | 23 | 20 mm | inactive | inactive | 18 mm | 16.5 (≈ 29.1 µM) | 16.5 (≈ 29.1 µM) | 
